Experimental data reported in ChEMBL document CHEMBL1137980, “Rationale, design, and synthesis of novel phenyl imidazoles as opioid receptor agonists for gastrointestinal disorders” (J Med Chem, 2004).
Residues, ends and D or L forms follow the SMILES beside them.

Assays:
[1] = biological target: Mu-type opioid receptor (Rattus norvegicus, UniProt P33535); assay: Binding affinity for Mu opioid receptor of rat brain
In short: (§1)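 Male Wistar rat forebrain membranes in 50 mM Tris HCl pH 7.4 with 5 mM MgCl2. Incubated 2.5 h at 25 °C with ~4 nM [3H]DPDPE (δ) or ~0.8 nM [3H]DAMGO (μ). Filtered, rinsed with 10 mM HEPES pH 7.4 and counted by liquid scintillation. Ki derived from a range of test concentrations; single-concentration data expressed as % inhibition of specific binding.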

[2] = biological target: Delta-type opioid receptor (Rattus norvegicus, UniProt P33533); assay: Binding affinity for delta opioid receptor of rat brain; in short: as §1
Delta-type opioid receptor (Rattus norvegicus, UniProt P33533), sequence (P33533 whole entry): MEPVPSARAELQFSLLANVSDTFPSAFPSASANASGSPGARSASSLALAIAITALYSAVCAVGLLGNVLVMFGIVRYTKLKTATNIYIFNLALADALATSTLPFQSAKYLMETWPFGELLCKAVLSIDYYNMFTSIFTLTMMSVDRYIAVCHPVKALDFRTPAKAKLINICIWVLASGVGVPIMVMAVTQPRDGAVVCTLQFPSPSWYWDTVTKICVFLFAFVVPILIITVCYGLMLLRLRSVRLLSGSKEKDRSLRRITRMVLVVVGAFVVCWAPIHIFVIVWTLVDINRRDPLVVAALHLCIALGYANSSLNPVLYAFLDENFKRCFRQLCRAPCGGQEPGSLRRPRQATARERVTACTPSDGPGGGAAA

[3] = biological target: Opioid receptors; mu & delta (Rattus norvegicus) (UniProt P33533+P33535); assay: Selectivity for mu 1 and delta 1 opioid receptors; assay type: protein assay
Opioid receptors; mu & delta (Rattus norvegicus), sequence (P33533 whole entry, looked up): as the sequence (P33533 whole entry) above
Opioid receptors; mu & delta (Rattus norvegicus), sequence (P33535 whole entry, looked up): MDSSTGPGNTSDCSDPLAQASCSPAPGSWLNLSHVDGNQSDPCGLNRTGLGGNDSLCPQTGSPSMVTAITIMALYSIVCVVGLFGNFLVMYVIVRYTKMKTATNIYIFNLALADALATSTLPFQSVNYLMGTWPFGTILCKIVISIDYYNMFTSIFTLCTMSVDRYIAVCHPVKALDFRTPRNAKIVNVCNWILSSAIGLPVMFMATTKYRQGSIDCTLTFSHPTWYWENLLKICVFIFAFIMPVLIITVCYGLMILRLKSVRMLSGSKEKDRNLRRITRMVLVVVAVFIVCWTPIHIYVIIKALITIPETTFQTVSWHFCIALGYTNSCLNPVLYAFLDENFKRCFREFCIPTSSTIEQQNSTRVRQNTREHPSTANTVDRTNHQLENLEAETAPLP

[4] = biological target: Mu-type opioid receptor (Cavia porcellus, UniProt P97266); assay: Inhibition of mu opioid receptor mediated GTPgammaS binding to CHO cell membranes; assay type: functional
Mu-type opioid receptor (Cavia porcellus, UniProt P97266), sequence (P97266 whole entry): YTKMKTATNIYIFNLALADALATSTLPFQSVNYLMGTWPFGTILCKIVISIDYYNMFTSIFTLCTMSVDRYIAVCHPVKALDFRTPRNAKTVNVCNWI

[5] = biological target: Delta-type opioid receptor (Homo sapiens, UniProt P41143); assay: Inhibition of delta opioid receptor mediated GTPgammaS binding to CHO cell membranes; assay type: functional
Delta-type opioid receptor (Homo sapiens, UniProt P41143), sequence (P41143 whole entry): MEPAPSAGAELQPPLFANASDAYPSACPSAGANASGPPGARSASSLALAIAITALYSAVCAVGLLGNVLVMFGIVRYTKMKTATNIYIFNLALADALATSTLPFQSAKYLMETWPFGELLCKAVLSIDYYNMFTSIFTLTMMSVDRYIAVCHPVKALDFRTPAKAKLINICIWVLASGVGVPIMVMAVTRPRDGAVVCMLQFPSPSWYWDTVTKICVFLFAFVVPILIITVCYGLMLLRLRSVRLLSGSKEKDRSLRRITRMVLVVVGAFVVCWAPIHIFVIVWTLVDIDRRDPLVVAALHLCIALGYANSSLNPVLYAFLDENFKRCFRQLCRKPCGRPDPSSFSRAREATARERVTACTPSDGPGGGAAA
In short: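 Purchased CHO-hδ cell membranes at 10 µg/mL, coupled to SPA beads at 5 mg/mL. Incubated with 0.5 nM [35S]GTPγS and 50 µM GDP in 50 mM HEPES pH 7.6 with 5 mM MgCl2, 100 mM NaCl, 1 mM DTT and 1 mM EDTA. Increasing agonist concentrations stimulated binding. Basal binding measured without agonist; nonspecific binding with 10 µM unlabeled GTPγS.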

[6] = biological target: Kappa-type opioid receptor (Cavia porcellus, UniProt P41144); assay: Binding affinity for kappa opioid receptor of guinea pig cerebellum; assay type: tissue-based
Kappa-type opioid receptor (Cavia porcellus, UniProt P41144), sequence (P41144 whole entry): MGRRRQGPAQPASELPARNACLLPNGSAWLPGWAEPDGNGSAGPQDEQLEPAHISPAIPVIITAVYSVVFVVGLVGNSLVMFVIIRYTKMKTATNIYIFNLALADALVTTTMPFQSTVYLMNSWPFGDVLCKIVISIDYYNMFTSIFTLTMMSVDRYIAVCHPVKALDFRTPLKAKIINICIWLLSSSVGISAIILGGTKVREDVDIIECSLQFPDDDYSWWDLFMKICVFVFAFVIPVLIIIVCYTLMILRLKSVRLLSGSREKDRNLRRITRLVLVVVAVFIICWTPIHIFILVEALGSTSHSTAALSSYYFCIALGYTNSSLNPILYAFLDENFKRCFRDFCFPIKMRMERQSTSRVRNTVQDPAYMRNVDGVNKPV

[7] = system: Mus musculus; assay: Percent inhibition of mouse abdominal constriction at a dose of 100 mg/kg when administered subcutaneously; assay type: functional; conditions: Abdomen, sc, route subcutaneous
In short: (§2)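 Male CD1 mice (18–40 g), n = 10 per group, dosed sc (10 mL/kg volume) or icv. Then challenged ip with acetylcholine bromide dissolved in distilled water (5.5 mg/kg as printed), given at 0.20 mL/20 g.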

[8] = biological target: Kappa-type opioid receptor (Homo sapiens, UniProt P41145); assay: Inhibition of rabbit vas deferens contractions; assay type: functional, Oryctolagus cuniculus; conditions: target entry is the homologue from another species
Kappa-type opioid receptor (Homo sapiens, UniProt P41145), sequence (P41145 whole entry): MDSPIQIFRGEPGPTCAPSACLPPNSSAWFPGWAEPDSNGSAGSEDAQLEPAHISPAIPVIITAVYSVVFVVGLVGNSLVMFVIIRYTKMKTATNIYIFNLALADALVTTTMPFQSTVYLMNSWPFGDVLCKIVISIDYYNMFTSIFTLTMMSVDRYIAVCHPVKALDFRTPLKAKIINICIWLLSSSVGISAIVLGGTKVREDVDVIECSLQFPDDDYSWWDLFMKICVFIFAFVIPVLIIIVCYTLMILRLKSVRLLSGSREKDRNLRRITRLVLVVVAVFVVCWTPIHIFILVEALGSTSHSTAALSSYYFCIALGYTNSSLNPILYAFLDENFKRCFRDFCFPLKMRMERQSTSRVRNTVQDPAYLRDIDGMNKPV
In short: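 κ functional study run on rabbit vas deferens tissue.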

[9] = system: Mus musculus; assay: Percent inhibition of mouse abdominal constriction at a dose of 10 ug upon intracerebro ventricular administration; assay type: functional, Abdomen; in short: as §2
[10] = system: Mus musculus; assay: Percent inhibition of mouse abdominal constriction at a dose of 100 ug upon intracerebro ventricular administration; assay type: functional, Abdomen; in short: as §2

Mu-type opioid receptor (Rattus norvegicus, UniProt P33535), sequence (P33535 whole entry): as the sequence (P33535 whole entry, looked up) above

Row | Structure (SMILES) | Ki [1] | Ki [2] | Selectivity [3] | EC50 [4] | EC50 [5] | also measured
1 | CCCc1c[nH]c([C@@H]2Cc3ccccc3N2C(=O)[C@@H](N)CC)n1 | > 100 nM | > 100 nM |  |  |  | 
2 | CCCc1nc([C@@H]2Cc3ccccc3CN2C(=O)[C@@H](N)Cc2ccc(O)cc2)[nH]c1C (single isomer, unassigned) | > 100 nM | > 100 nM |  |  |  | 
3 | N[C@@H](Cc1ccc(O)cc1)C(=O)N1Cc2ccccc2C[C@H]1c1nc2ccccc2[nH]1 (single isomer, unassigned) [listing 1 of 2 here] |  |  | > 2 |  |  | 
4 | N[C@@H](Cc1ccc(O)cc1)C(=O)N1Cc2ccccc2C[C@H]1c1nc(Br)c(-c2ccccc2)[nH]1 |  |  | 14 |  |  | 
5 | Cc1[nH]c([C@@H]2Cc3ccccc3CN2C(=O)[C@@H](N)Cc2ccc(O)cc2)nc1-c1ccccc1 (stereo in doubt; 4c) [listing 1 of 2 here] |  |  | 75 |  |  | 
6 | CN(C)C(=O)C(CCN1CCC(O)(c2ccc(Cl)cc2)CC1)(c1ccccc1)c1ccccc1 [LOPERAMIDE] |  | 50.1 nM |  | 58 nM |  | 
7 | Cc1[nH]c([C@@H]2CCCCN2C(=O)[C@@H](N)Cc2ccc(O)cc2)nc1-c1ccccc1 | 1.5 nM | 21.5 nM | 0.1 | 153 nM | 542 nM | 
8 | CCCc1nc([C@@H]2Cc3ccccc3CN2C(=O)[C@@H](N)Cc2ccc(O)cc2)[nH]c1C | > 100 nM | 62.7 nM |  |  | 85 nM | 
9 | CCCc1[nH]c([C@@H]2Cc3ccccc3CN2C(=O)[C@@H](N)Cc2ccc(O)cc2)nc1C |  |  | > 1 |  |  | 
10 | N[C@@H](Cc1ccc(O)cc1)C(=O)N1Cc2ccccc2C[C@H]1c1nc2ccccc2[nH]1 [listing 1 of 2 here] |  |  | > 6 |  |  | 
11 | N[C@@H](Cc1ccc(O)cc1)C(=O)N1Cc2ccccc2C[C@H]1c1nc(-c2ccccc2)c[nH]1 | 54.7 nM | 0.9 nM | 63 | 2400 nM | 25 nM | Ki [6]: 124 nM; inhibition in vivo at 100 mg/kg [7]: 0%; EC50 [8]: > 30 nM; Inhibition [9]: 40%; Inhibition [10]: 100%
12 | Cc1[nH]c([C@@H]2Cc3ccccc3CN2C(=O)[C@@H](N)Cc2ccc(O)cc2)nc1-c1ccccc1 (stereo in doubt; 4c) [listing 2 of 2 here] | 20.7 nM | 0.3 nM |  | > 10000 nM | 1.4 nM | 
13 | N[C@@H](Cc1ccc(O)cc1)C(=O)N1Cc2ccccc2C[C@H]1c1nc2ccccc2[nH]1 [listing 2 of 2 here] | > 100 nM | 15.1 nM |  | > 10000 nM | 37 nM | 
14 | Cc1[nH]c([C@@H]2Cc3ccccc3CN2C(=O)[C@@H](N)Cc2ccc(O)cc2)nc1-c1ccccc1 (stereo in doubt) [listing 1 of 2 here] |  |  | 4 |  |  | 
15 | N[C@@H](Cc1ccc(O)cc1)C(=O)N1Cc2ccccc2C[C@H]1c1nc2ccccc2[nH]1 (single isomer, unassigned) [listing 2 of 2 here] | > 100 nM | 49.6 nM |  |  | 440 nM | 
16 | N[C@@H](Cc1ccc(O)cc1)C(=O)N1Cc2ccccc2C[C@H]1C(=O)NCCc1ccccc1 (HELM PEPTIDE1{Y.[Tic].[c1ccc(CCN[*:1])cc1]}$$$$V2.0) | 69 nM | 5.2 nM | 13 | 2120 nM | 82 nM | 
17 | Cc1[nH]c([C@@H]2Cc3ccccc3CN2C(=O)[C@@H](N)Cc2ccc(O)cc2)nc1-c1ccccc1 (stereo in doubt) [listing 2 of 2 here] | 85.6 nM | 19.4 nM |  |  | 127 nM | 
18 | Cc1[nH]c([C@@H]2CCCN2C(=O)[C@@H](N)Cc2ccc(O)cc2)nc1-c1ccccc1 | 23.1 nM | > 100 nM | < 0.02 | 1300 nM |  | 
19 | N[C@@H](Cc1ccc(O)cc1)C(=O)N1Cc2ccccc2C[C@H]1c1nc(-c2ccccc2)c(Br)[nH]1 | 11.6 nM | 0.11 nM |  | > 10000 nM | 1.9 nM | 
